In ChEMBL document CHEMBL1122694, “Steroidogenesis inhibitors. 1. Adrenal inhibitory and interceptive activity of trilostane and related compounds” (1984):
Active and inactive are the calls of the source. The calls are words filed in the database; no cut-off is given here.

Key:
[1] = system: Monkey; assay: Effective dose for interruption of pregnancy in greater than 90% of the monkeys; type: functional, Cercopithecidae
Outline: (§1)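 Pregnant monkeys dosed once daily on days 50–54 of pregnancy; group size two to six or more monkeys. Effective dose, in mg per monkey per day, is the dose interrupting pregnancy in more than 90% of monkeys.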

[2] = system: Rattus norvegicus; assay: Effect of compound on plasma level of progesterone in ACTH treated pseudopregnant rats when administered orally; type: functional; details: po, read-out: MED
Outline: (§2)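 Pseudopregnant rats stimulated with ACTH; single oral dose, groups of seven rats. Plasma progesterone and corticosterone measured; MED in mg/kg po is the single dose giving a significant (p < 0.01) fall versus stimulated control levels.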

[3] = system: Monkey; assay: Effect of compound on plasma level of cortisol in ACTH treated rhesus monkey when administered orally; type: functional; details: Cercopithecidae, in Macaca mulatta, po, read-out: MED
[4] = system: Rattus norvegicus; assay: Effect of compound on plasma level of corticosterone in ACTH treated pseudopregnant rats when administered orally; type: functional; details: po, read-out: MED; outline: as §2
[5] = system: Rattus norvegicus; assay: Minimum effective dose for 100% interruption of pregnancy in rat when compound was administered perorally; type: functional
Outline: (§3)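 Pregnant rats given a single oral dose on day 10 of pregnancy, seven rats per group. MED, in mg/kg po, is the minimum dose giving 100% interruption of pregnancy.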

[6] = system: Monkey; assay: Effective dose for interruption of pregnancy in greater than 90% of the monkeys; IN-Inactive; type: functional, organism-based; details: Cercopithecidae; outline: as §1
[7] = system: Rattus norvegicus; assay: Minimum effective dose for 100% interruption of pregnancy in rat when compound was administered perorally; IN-Inactive; type: functional, organism-based; outline: as §3

SMILES	MED90 [1] [mg monkey-1 day-1]	MED10 [5] [mg/kg]	further results
CC12CC[C@H]3[C@@H](CC[C@@]45OC4C(=O)[C@H](C#N)CC35C)[C@@H]1CCC2O (stereo partly specified)	1000	500	minimal effective dose [2]: 500 mg/kg; minimal effective dose [3]: 10 mg/kg; minimal effective dose [4]: 50 mg/kg
CC1CC2C3CCC(O)C3(C)CCC2C2(C)Cc3cnoc3C3O[C@]132 (stereo partly specified)		>500	
CC12O[C@]13CCC1C(CCC4(C)C1CC[C@]4(C)O)C3(C)Cc1cnoc12 (stereo partly specified)		192	MED90 [6]: inactive
CC12CC[C@H]3[C@@H](CC[C@@]45OC4(C)C(=O)[C@H](C#N)CC35C)[C@@H]1CCC2O (stereo partly specified)	>500	125	minimal effective dose [2]: 5 mg/kg; minimal effective dose [3]: 250 mg/kg; minimal effective dose [4]: 50 mg/kg
CC12CC[C@H]3[C@@H](CCC4CC(=O)[C@H](C#N)CC43C)[C@@H]1CCC2O (stereo partly specified)			MED10 [7]: inactive
CC12CC[C@H]3[C@@H](CC[C@@]45OC4C(=O)[C@H](C#N)CC35C)[C@@H]1CC[C@]2(C)O (stereo partly specified)	250	500	minimal effective dose [2]: 500 mg/kg; minimal effective dose [3]: 10 mg/kg; minimal effective dose [4]: 50 mg/kg
CC1C[C@H]2[C@@H]3CCC(O)C3(C)CC[C@@H]2C2(C)C[C@@H](C#N)C(=O)C3O[C@]132 (stereo partly specified)	500	12	
CC12CCC3C(CC[C@@]45OC4c4oncc4CC35C)C1CC[C@]2(C)O (stereo partly specified)		>500	
CC12CCC3C(CC[C@@]45OC4(C)c4oncc4CC35C)C1CCC2O (stereo partly specified)		>500	
CC12C[C@@H](C#N)C(=O)C=C1CCC1C2CCC2(C)C(O)CCC12 (stereo partly specified)		1000	
CC12CCC3C(CC[C@@]45OC4c4oncc4CC35C)C1CCC2O (stereo partly specified)		>500	
CC12CC[C@H]3[C@@H](CC[C@]45OC4C(=O)[C@@H](C#N)CC35C)[C@@H]1CCC2O (stereo partly specified)			MED10 [7]: inactive
CC12CC[C@H]3[C@@H](CC[C@@]45OC4C(=O)CCC35C)[C@@H]1CCC2O (stereo partly specified)			MED10 [7]: inactive
CC1(C)C(=O)[C@H](C#N)CC2(C)C1=CCC1C2CCC2(C)C1CC[C@]2(C)O (stereo partly specified)		6	MED90 [6]: inactive
CC12O[C@]13CC[C@@H]1[C@H](CCC4(C)[C@H]1CC[C@]4(C)O)C3(C)C[C@@H](C#N)C2=O (stereo partly specified)	250	50	minimal effective dose [2]: 20 mg/kg; minimal effective dose [3]: 250 mg/kg; minimal effective dose [4]: 20 mg/kg
CC1(C)C2=CCC3C(CCC4(C)C3CC[C@]4(C)O)C2(C)Cc2cnoc21 (stereo partly specified)	>1000	25	
